What was measured:
[1] = target: Voltage-gated inwardly rectifying potassium channel KCNH2 (Homo sapiens, UniProt Q12809); experiment: Binding affinity to human ERG
[2] = target: C-C chemokine receptor type 2 (Homo sapiens, UniProt P41597); experiment: Binding affinity to CCR2 receptor (unknown origin)
[3] = AUC in rat at 10 mg/kg, po; type: ADME, organism-based; set-up: dose 10 mg/kg, route oral; conditions: plasma
In short: (§1)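 Rat pharmacokinetics after a single oral dose of 10 mpk given in 0.5% methocel. Maximum plasma concentration and plasma exposure (AUC) were taken from the plasma concentration–time profile.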

[4] = Cmax in rat at 10 mg/kg, po; type: ADME, organism-based; set-up: dose 10 mg/kg, route oral; conditions: in vivo; in short: as §1
hERG (KCNH2) = hERG (KCNH2) (Homo sapiens, UniProt Q12809); experiment: Inhibition of human ERG at 3 uM by patchxpress assay
hERG (KCNH2), sequence (Q12809 whole entry): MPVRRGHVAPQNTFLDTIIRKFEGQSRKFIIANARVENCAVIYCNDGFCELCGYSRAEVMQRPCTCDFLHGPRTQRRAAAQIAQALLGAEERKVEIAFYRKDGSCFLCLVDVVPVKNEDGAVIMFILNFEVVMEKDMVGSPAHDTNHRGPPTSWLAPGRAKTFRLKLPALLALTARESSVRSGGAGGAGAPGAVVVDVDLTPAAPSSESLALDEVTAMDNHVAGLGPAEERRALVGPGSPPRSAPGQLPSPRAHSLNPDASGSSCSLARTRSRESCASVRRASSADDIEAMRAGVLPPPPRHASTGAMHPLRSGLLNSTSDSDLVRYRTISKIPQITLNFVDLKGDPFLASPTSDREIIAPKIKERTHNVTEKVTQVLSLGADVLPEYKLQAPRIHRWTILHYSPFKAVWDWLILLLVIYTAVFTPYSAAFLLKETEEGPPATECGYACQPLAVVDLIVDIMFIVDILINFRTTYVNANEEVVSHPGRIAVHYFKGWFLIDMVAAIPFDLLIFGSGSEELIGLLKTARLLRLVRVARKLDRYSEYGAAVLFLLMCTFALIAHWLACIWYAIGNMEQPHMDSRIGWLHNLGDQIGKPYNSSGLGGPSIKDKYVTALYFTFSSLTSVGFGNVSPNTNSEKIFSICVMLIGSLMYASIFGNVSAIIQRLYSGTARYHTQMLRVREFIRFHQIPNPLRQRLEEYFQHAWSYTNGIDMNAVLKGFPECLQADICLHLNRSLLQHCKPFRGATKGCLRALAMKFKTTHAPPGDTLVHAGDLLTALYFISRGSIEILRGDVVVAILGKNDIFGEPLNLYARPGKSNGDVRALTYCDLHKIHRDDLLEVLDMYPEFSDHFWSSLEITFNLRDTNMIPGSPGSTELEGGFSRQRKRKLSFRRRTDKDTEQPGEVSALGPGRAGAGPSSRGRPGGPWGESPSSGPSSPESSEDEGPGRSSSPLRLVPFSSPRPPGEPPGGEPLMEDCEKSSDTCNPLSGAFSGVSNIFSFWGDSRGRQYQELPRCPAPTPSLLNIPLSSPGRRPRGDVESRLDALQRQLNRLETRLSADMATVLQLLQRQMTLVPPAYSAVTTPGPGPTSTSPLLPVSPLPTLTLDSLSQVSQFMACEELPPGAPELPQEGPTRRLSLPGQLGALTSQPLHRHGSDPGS

C-C chemokine receptor type 2, sequence (P41597 whole entry): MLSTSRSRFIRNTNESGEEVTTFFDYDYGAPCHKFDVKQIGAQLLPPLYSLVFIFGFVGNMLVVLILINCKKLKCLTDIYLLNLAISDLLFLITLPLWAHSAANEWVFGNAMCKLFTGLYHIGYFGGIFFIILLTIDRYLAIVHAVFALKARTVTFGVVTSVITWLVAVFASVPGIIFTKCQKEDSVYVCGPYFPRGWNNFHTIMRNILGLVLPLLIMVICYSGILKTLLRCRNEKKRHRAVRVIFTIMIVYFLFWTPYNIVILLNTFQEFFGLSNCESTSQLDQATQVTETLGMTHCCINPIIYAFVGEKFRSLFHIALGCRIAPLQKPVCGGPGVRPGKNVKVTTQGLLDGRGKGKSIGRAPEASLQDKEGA
Voltage-gated inwardly rectifying potassium channel KCNH2, sequence (Q12809 whole entry): as the sequence (Q12809 whole entry) above

SMILES	IC50 [2]	AUC [3]	Cmax [4]	IC50 [1]	inhibition at 3 µM (hERG (KCNH2))
COC1COCCC1N[C@@H]1C[C@H]2CN(C(C)C)C[C@@]2(C(=O)N2CCc3ncc(C(F)(F)F)cc3C2)C1 (mixture of isomers)	1210 nM			> 50000 nM	
COC1COCCC1N[C@@H]1C[C@H]2CN(c3nccs3)C[C@@]2(C(=O)N2CCc3ncc(C(F)(F)F)cc3C2)C1 (mixture of isomers)	152 nM			> 50000 nM	
COC1COCCC1N[C@@H]1C[C@H]2CNC[C@@]2(C(=O)N2CCc3ncc(C(F)(F)F)cc3C2)C1 (mixture of isomers)				> 50000 nM	
COC1COCCC1N[C@@H]1C[C@H]2CN(/C(N)=N\C#N)C[C@@]2(C(=O)N2CCc3ncc(C(F)(F)F)cc3C2)C1 (mixture of isomers)	37 nM			> 50000 nM	
COC1COCCC1N[C@@H]1C[C@H]2CN(C3COC3)C[C@@]2(C(=O)N2CCc3ncc(C(F)(F)F)cc3C2)C1 (mixture of isomers)	126 nM			> 50000 nM	
COC1COCCC1N[C@@H]1C[C@H]2CN(C(=O)/C=C/C(C)(C)C)C[C@@]2(C(=O)N2CCc3ncc(C(F)(F)F)cc3C2)C1 (mixture of isomers)	68 nM			> 50000 nM	
COC1COCCC1N[C@@H]1C[C@H]2CN(c3ccccc3)C[C@@]2(C(=O)N2CCc3ncc(C(F)(F)F)cc3C2)C1 (mixture of isomers)	62 nM			22900 nM	
COC1COCCC1N[C@@H]1C[C@H]2CN(C(=O)NC(C)C)C[C@@]2(C(=O)N2CCc3ncc(C(F)(F)F)cc3C2)C1 (mixture of isomers)	410 nM			> 50000 nM	
COC1COCCC1N[C@@H]1C[C@H]2CN(C)C[C@@]2(C(=O)N2CCc3ncc(C(F)(F)F)cc3C2)C1 (mixture of isomers)				> 50000 nM	
COC1COCCC1N[C@@H]1C[C@H]2CN(C(=O)C#CC3CC3)C[C@@]2(C(=O)N2CCc3ncc(C(F)(F)F)cc3C2)C1 (mixture of isomers)	87 nM			49600 nM	
COC1COCCC1N[C@@H]1C[C@H]2CN(C(=O)Oc3ccccc3)C[C@@]2(C(=O)N2CCc3ncc(C(F)(F)F)cc3C2)C1 (mixture of isomers)	560 nM			> 50000 nM	
COC1COCCC1N[C@@H]1C[C@H]2CN(C(=O)/C=C/c3ccccc3)C[C@@]2(C(=O)N2CCc3ncc(C(F)(F)F)cc3C2)C1 (mixture of isomers)				24100 nM	
COC1COCCC1N[C@@H]1C[C@H]2CN(C(=O)NCc3ccccc3)C[C@@]2(C(=O)N2CCc3ncc(C(F)(F)F)cc3C2)C1 (mixture of isomers)	57 nM			> 50000 nM	
CCN1C[C@@H]2C[C@@H](NC3CCOCC3OC)C[C@]2(C(=O)N2CCc3ncc(C(F)(F)F)cc3C2)C1 (mixture of isomers)	629 nM			42600 nM	
COC1COCCC1N[C@@H]1C[C@H]2CN(C(=O)OCc3ccccc3)C[C@@]2(C(=O)N2CCc3ncc(C(F)(F)F)cc3C2)C1 (mixture of isomers)	118 nM			> 50000 nM	
CNC(=O)N1C[C@@H]2C[C@@H](NC3CCOCC3OC)C[C@]2(C(=O)N2CCc3ncc(C(F)(F)F)cc3C2)C1 (mixture of isomers)	77 nM			> 50000 nM	
COC1COCCC1N[C@@H]1C[C@H]2CN(C3CC3)C[C@@]2(C(=O)N2CCc3ncc(C(F)(F)F)cc3C2)C1 (mixture of isomers)	180 nM				

Continued, in another order:

IC50 [2]	AUC [3]	Cmax [4]	SMILES	IC50 [1]	inhibition at 3 µM (hERG (KCNH2))
410 nM			COC(=O)N1C[C@@H]2C[C@@H](NC3CCOCC3OC)C[C@]2(C(=O)N2CCc3ncc(C(F)(F)F)cc3C2)C1 (mixture of isomers)	> 50000 nM	
64 nM	74 ng·h/mL	70.6 ng/mL	COC1COCCC1N[C@@H]1C[C@H]2CN(C(N)=O)C[C@@]2(C(=O)N2CCc3ncc(C(F)(F)F)cc3C2)C1 (mixture of isomers)	> 50000 nM	
33 nM			COC1COCCC1N[C@@H]1C[C@H]2CN(C(=O)OCCN3CCCC3)C[C@@]2(C(=O)N2CCc3ncc(C(F)(F)F)cc3C2)C1 (mixture of isomers)	> 50000 nM	
45 nM			COC1COCCC1N[C@@H]1C[C@H]2CN(C(=O)OCCNC(C)=O)C[C@@]2(C(=O)N2CCc3ncc(C(F)(F)F)cc3C2)C1 (mixture of isomers)	> 50000 nM	
35 nM			COC1COCCC1N[C@@H]1C[C@H]2CN(C(=O)OCC(C)C)C[C@@]2(C(=O)N2CCc3ncc(C(F)(F)F)cc3C2)C1 (mixture of isomers)	> 50000 nM	
59 nM			COC1COCCC1N[C@@H]1C[C@H]2CN(C(=O)OCC(C)(C)C)C[C@@]2(C(=O)N2CCc3ncc(C(F)(F)F)cc3C2)C1 (mixture of isomers)	> 50000 nM	
82 nM			COCCOC(=O)N1C[C@@H]2C[C@@H](NC3CCOCC3OC)C[C@]2(C(=O)N2CCc3ncc(C(F)(F)F)cc3C2)C1 (mixture of isomers)	> 50000 nM	
41 nM			COC1COCCC1N[C@@H]1C[C@H]2CN(C(=O)OCCN3CCOCC3)C[C@@]2(C(=O)N2CCc3ncc(C(F)(F)F)cc3C2)C1 (mixture of isomers)	> 50000 nM	
395 nM			COC1COCCC1N[C@@H]1C[C@H]2CN(C(C)=O)C[C@@]2(C(=O)N2CCc3ncc(C(F)(F)F)cc3C2)C1 (mixture of isomers)	> 50000 nM	
32 nM			COC1COCCC1N[C@@H]1C[C@H]2CN(C(=O)OCC3CCOCC3)C[C@@]2(C(=O)N2CCc3ncc(C(F)(F)F)cc3C2)C1 (mixture of isomers)		
31 nM	427 ng·h/mL	145 ng/mL	COC1COCCC1N[C@@H]1C[C@H]2CN(C(=O)OCCC3CCOCC3)C[C@@]2(C(=O)N2CCc3ncc(C(F)(F)F)cc3C2)C1 (mixture of isomers)	> 50000 nM	7.3%

From ChEMBL document CHEMBL3112390, “Discovery and SAR of 5-aminooctahydrocyclopentapyrrole-3a-carboxamides as potent CCR2 antagonists” (Bioorg Med Chem Lett, 2014)
